This note sets out measurements from ChEMBL document CHEMBL1142368, “The discovery of adamantyl-derived, inhaled, long acting beta(2)-adrenoreceptor agonists” (Bioorg Med Chem Lett, 2008).

The structures appear in SMILES notation.

The species entered for one data set is Homo sapiens. Kind of data set: Selectivity for human recombinant adrenergic beta2 receptor over human recombinant adrenergic beta-1 receptor. An outline of the steps: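 Cell-based functional agonist assay using recombinant human β2 receptor expressed in CHO cells, compared against human β1 receptor.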
A short description of data set [1]: Metabolic stability in human liver microsomes. As to conditions: read-out: Stability. The class given is ADME, Microsome.
The nature of data set [2]: Distribution coefficient, log D of the compound. As to conditions: octanol/water. Type of data set: physicochemical.
Data set [3] can be described thus: Volume of distribution in iv dosed rat. Type of data set: ADME, organism-based. The note with it: in vivo. An outline of the steps: (§1)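 Rats were given the compound intravenously, and volume of distribution, clearance and half life were determined from that dosing.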
Data set [4] in a line: Oral bioavailability in rat. The class given is ADME, organism-based. As to conditions: in vivo. An outline of the steps: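 Rats received the compound orally and intravenously in a crossover study.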
The nature of data set [5]: Clearance in iv dosed rat. The note with it: in vivo. Type of data set: ADME, organism-based. An outline of the steps:
as §1

Data set [6] can be described thus: Half life in iv dosed rat. Type of data set: ADME, organism-based. The note with it: in vivo. In outline: as §1

One may read the logD as lipophilicity at a set pH, counting ionised and neutral species. For the compound `C[C@H](Cc1cccc(CC(=O)NCC2CCCCC2)c1)NC[C@H](O)c1ccc(O)c(CO)c1`, the Selectivity ratio in the data set filed under Homo sapiens stood at 6790. Further, the half-life in data set [1] was determined as 3 min. Moreover, the logD in data set [2] came out at 1.5.
For the compound `C[C@H](Cc1cccc(CC(=O)NCc2ccc(Cl)c(Cl)c2)c1)NC[C@H](O)c1ccc(O)c(CO)c1`, in the data set filed under Homo sapiens, the Selectivity ratio came out at 6340. For the same compound, the half-life in data set [1] was 4 min.
`C[C@H](Cc1cccc(CC(=O)NC2C3CC4CC(C3)CC2C4)c1)NC[C@H](O)c1ccc(O)c(CO)c1` (stereo partly drawn): the Selectivity ratio in the data set filed under Homo sapiens was determined as 451. In data set [1], the half-life is 2 min. In addition, in data set [2], the logD was 2.1.
In the same order, the values of `C[C@H](Cc1cccc(CC(=O)NC2CCCCCCC2)c1)NC[C@H](O)c1ccc(O)c(CO)c1` are 192, 2 min and 1.9.
Turning to `C[C@H](Cc1cccc(CC(=O)NCC2CCCCCC2)c1)NC[C@H](O)c1ccc(O)c(CO)c1`, in the data set listed under Homo sapiens, the Selectivity ratio turned out to be 1890. For the same compound, the logD in data set [2] came out at 2.
On to `C[C@H](Cc1cccc(CC(=O)NCC23CC4CC(CC(C4)C2)C3)c1)NC[C@H](O)c1ccc(O)c(CO)c1`, for which, in the data set filed under Homo sapiens, the Selectivity ratio stood at 547. Also, the half-life in data set [1] worked out at 2 min. For the same compound, the logD in data set [2] was 2.5.
The Vd is the apparent volume that relates the amount in the body to the concentration in plasma or blood. Lower therefore signals little distribution into tissue. Usually bioavailability stands for the share of a dose that reaches the circulation, judged against a reference dose that is usually intravenous. Read a low bioavailability as poor availability. The clearance is the volume of plasma or blood freed of the substance per unit of time. Lower therefore signals a low capacity for elimination. For the compound `C[C@H](Cc1cccc(CC(=O)NC23CC4CC(CC(C4)C2)C3)c1)NC[C@H](O)c1ccc(O)c(CO)c1`, the Vd in data set [3] amounted to 14 L/kg. Also, the Selectivity ratio in the data set listed under Homo sapiens was determined as 2210. Moreover, the bioavailability in data set [4] is below 5%. Also, the half-life in data set [1] is 2 min; in data set [6] it was 96 min. In data set [5], the clearance worked out at 103 mL/min/kg. For the same compound, in data set [2], the logD came to 2.1.
